Blank lines part the entries; values can stand above or below the compound they belong to. Activity calls are given as the source filed them. The calls are words filed in the database; no cut-off is given here.
Columns and labels:
[1] = system: LNCaP; assay: Induction of cell cycle arrest in human LNCaP cells with IR-induced DNA damage assessed as reduction in number of cells at G2 phase at 10 uM incubated for 24 hrs in the presence of 5 Gy by PI-staining-based flow cytometry analysis; assay type: functional
Outline: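 LNCaP cells given 5 Gy x-ray alone or with agent (10 μm, 24 h). Propidium iodide staining and flow cytometric DNA content analysis of cell cycle phases; performed in triplicate.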

[2] = biological target: Wee1-like protein kinase (Homo sapiens, UniProt P30291); assay: Inhibition of WEE1 (unknown origin) in the presence of [33P]ATP by kinase hotspot assay
[3] = biological target: Tyrosine-protein kinase Lck (Homo sapiens, UniProt P06239); assay: Inhibition of LCK (unknown origin) in the presence of [33P]ATP by kinase hotspot assay
[4] = biological target: Tyrosine-protein kinase Lyn (Homo sapiens, UniProt P07948)
[5] = biological target: Glycogen synthase kinase-3 alpha (Homo sapiens, UniProt P49840); assay: Inhibition of GSK3alpha (unknown origin) in the presence of [33P]ATP by kinase hotspot assay
[6] = biological target: Tyrosine-protein kinase BTK (Homo sapiens, UniProt Q06187); assay: Inhibition of BTK (unknown origin) in the presence of [33P]ATP by kinase hotspot assay
[7] = biological target: Insulin receptor (Homo sapiens, UniProt P06213); assay: Inhibition of IR (unknown origin) in the presence of [33P]ATP by kinase hotspot assay
[8] = system: LNCaP; assay: Antitumor activity against irradiated human LNCaP-caAck expressing cells xenografted mouse assessed as necrosis at 4 mg/kg on 7th day by Hematoxylin and eosin staining; assay type: functional, organism-based
Outline: (§1)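 Irradiated (1.5 Gy) LNCaP-caAck xenografts in castrated nude mice dosed 4 mg/kg from day 7 (DMSO control) were excised, fixed, paraffin-embedded and sectioned. Sections stained with H&E, or for ATM by IHC: citrate pH 6.0 retrieval at 95 °C 30 min, rabbit monoclonal ATM antibody 1:300 overnight 4 °C, biotin secondary/streptavidin-peroxidase, DAB, hematoxylin counterstain.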

[9] = biological target: RAC-gamma serine/threonine-protein kinase (Homo sapiens, UniProt Q9Y243); assay: Inhibition of AKT3 (unknown origin) in the presence of [33P]ATP by kinase hotspot assay
[10] = biological target: RAC-alpha serine/threonine-protein kinase (Homo sapiens, UniProt P31749); assay: Inhibition of AKT1 (unknown origin) in the presence of [33P]ATP by kinase hotspot assay
RAC-alpha serine/threonine-protein kinase, sequence (P31749 whole entry): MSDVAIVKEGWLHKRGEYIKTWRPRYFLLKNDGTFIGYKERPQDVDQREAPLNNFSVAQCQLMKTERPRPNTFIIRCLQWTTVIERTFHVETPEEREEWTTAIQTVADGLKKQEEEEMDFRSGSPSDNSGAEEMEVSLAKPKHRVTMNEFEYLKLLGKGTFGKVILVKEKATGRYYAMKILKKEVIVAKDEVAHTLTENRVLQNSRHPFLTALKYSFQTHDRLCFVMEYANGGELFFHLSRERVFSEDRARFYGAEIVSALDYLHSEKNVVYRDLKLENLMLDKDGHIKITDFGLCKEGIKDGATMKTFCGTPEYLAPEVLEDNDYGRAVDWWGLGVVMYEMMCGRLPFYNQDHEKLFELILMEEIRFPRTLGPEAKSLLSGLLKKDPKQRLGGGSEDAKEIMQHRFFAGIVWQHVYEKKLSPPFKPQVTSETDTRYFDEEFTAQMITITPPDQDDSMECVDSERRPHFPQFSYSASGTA

[11] = biological target: Tyrosine-protein kinase receptor UFO (Homo sapiens, UniProt P30530); assay: Inhibition of AXL (unknown origin) in the presence of [33P]ATP by kinase hotspot assay
[12] = biological target: Serine/threonine-protein kinase Chk1 (Homo sapiens, UniProt O14757); assay: Inhibition of CHK1 (unknown origin) in the presence of [33P]ATP by kinase hotspot assay
[13] = Toxicity in mouse assessed as change in body weight; conditions: in vivo
Outline: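 Body weight of castrated nude mice bearing LNCaP-caAck xenografts tracked during dosing at 4 mg/kg per injection (day 7, then days 11–27 every 4 days) versus DMSO-injected controls; morbidity also noted.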

[14] = biological target: Serine/threonine-protein kinase mTOR (Homo sapiens, UniProt P42345); assay: Inhibition of mTOR (unknown origin) in the presence of [33P]ATP by kinase hotspot assay
[15] = biological target: DNA-dependent protein kinase catalytic subunit (Homo sapiens, UniProt P78527); assay: Inhibition of DNA-PK (unknown origin) in the presence of [33P]ATP by kinase hotspot assay
DNA-dependent protein kinase catalytic subunit, sequence (P78527 whole entry, canonical isoform): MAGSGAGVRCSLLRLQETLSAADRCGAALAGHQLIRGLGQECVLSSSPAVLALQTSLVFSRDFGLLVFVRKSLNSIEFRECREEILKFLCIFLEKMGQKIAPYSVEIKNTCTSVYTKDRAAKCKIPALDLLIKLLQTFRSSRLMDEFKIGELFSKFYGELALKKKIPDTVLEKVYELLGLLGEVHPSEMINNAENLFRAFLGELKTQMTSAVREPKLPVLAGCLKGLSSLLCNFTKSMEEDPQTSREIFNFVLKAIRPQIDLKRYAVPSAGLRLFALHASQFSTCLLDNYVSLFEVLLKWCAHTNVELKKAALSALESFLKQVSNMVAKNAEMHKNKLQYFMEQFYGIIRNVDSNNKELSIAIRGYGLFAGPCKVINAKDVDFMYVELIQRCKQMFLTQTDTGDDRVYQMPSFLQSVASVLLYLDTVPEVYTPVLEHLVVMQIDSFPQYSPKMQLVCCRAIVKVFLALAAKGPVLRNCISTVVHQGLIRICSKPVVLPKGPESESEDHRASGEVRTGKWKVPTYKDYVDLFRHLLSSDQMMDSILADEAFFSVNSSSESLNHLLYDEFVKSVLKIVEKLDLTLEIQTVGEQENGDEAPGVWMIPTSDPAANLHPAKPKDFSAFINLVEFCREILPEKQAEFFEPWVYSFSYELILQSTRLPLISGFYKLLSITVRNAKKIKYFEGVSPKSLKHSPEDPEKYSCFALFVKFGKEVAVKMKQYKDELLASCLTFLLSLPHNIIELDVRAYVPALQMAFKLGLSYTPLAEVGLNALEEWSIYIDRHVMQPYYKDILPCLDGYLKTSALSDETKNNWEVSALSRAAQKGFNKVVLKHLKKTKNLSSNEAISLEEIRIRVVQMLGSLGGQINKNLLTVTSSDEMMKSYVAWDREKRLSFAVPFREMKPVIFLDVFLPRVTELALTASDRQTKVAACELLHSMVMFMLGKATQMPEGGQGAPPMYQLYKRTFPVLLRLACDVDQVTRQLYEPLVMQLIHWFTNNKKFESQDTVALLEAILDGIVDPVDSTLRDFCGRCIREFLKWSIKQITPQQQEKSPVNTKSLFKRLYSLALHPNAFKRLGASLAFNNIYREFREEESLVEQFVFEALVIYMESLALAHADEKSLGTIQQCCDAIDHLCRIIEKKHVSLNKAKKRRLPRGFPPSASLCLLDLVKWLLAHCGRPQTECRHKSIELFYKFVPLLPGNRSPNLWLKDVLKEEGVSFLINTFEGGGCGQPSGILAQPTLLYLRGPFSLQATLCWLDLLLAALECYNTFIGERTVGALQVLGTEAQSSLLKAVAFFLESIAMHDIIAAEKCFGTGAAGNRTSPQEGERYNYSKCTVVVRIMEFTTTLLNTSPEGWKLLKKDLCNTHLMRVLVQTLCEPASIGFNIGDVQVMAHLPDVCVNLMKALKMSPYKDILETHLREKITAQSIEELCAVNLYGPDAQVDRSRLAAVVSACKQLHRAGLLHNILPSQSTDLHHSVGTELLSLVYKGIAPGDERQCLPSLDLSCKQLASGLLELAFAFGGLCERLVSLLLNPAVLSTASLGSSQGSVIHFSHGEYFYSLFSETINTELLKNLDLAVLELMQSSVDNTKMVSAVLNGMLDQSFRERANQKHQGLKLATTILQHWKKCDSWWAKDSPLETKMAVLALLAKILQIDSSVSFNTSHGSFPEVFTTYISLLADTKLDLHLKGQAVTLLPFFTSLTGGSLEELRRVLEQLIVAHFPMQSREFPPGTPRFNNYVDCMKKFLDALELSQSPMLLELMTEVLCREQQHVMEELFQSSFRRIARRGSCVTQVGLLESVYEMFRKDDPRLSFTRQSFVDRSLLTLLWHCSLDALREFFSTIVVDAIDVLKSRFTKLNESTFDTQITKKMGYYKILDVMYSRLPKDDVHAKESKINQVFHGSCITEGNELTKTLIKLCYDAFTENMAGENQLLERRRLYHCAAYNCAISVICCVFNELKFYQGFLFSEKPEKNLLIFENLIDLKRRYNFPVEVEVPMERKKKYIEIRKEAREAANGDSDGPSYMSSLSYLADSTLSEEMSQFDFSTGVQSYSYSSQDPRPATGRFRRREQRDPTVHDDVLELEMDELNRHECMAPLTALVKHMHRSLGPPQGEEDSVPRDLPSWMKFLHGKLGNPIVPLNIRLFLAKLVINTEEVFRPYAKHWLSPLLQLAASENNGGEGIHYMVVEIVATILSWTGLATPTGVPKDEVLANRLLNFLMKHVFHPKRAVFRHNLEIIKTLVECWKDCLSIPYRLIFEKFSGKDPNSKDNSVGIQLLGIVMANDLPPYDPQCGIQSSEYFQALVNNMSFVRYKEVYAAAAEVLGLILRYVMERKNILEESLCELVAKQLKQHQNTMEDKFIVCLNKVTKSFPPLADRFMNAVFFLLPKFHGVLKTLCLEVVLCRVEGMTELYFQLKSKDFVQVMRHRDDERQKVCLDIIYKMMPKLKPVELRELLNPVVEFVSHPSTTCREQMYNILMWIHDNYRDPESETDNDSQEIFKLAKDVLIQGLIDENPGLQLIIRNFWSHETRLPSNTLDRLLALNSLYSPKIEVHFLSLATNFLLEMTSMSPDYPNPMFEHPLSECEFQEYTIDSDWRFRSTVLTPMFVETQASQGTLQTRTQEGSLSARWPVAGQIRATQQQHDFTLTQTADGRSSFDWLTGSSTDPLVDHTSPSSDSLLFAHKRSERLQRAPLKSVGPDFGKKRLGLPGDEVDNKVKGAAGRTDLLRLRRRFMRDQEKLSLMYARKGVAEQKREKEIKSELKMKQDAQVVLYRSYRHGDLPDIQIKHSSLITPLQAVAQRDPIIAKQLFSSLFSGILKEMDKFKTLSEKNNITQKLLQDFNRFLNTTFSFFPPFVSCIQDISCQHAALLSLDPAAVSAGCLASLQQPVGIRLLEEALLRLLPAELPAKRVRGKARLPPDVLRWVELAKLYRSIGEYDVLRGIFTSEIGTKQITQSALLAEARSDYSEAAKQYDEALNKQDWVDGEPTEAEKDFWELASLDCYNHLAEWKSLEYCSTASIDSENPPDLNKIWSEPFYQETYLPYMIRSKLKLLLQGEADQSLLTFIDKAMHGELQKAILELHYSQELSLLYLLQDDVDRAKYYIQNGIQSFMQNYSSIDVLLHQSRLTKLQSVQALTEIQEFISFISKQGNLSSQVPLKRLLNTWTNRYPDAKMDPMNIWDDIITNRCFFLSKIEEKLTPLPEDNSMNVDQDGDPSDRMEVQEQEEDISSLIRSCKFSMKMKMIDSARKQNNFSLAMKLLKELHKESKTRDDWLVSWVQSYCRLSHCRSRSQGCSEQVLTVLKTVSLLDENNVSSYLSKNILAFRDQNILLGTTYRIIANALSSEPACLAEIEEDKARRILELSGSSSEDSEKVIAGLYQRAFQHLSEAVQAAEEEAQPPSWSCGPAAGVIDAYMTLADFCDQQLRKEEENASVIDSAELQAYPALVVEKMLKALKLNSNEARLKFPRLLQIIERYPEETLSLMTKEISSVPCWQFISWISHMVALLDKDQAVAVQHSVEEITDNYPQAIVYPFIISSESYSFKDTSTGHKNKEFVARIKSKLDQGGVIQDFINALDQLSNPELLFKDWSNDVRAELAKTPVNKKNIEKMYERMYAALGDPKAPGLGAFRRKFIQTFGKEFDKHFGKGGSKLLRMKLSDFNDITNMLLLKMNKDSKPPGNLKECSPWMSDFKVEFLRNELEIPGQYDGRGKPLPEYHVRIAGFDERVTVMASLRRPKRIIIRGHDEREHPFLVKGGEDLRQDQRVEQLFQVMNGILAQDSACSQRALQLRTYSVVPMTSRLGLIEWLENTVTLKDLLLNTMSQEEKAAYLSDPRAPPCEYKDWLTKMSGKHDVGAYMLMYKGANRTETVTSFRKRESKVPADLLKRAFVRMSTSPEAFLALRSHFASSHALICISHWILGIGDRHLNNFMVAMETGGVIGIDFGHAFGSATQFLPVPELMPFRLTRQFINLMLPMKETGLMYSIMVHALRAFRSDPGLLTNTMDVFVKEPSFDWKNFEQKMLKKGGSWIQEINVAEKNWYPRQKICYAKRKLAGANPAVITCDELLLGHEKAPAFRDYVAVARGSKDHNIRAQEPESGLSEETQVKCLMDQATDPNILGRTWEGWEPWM

[16] = biological target: Phosphatidylinositol 4,5-bisphosphate 3-kinase catalytic subunit alpha isoform (Homo sapiens, UniProt P42336); assay: Inhibition of PI3Kalpha (unknown origin) in the presence of [33P]ATP by kinase hotspot assay
[17] = system: LNCaP; assay: Antitumor activity against irradiated human LNCaP-caAck FLAG-tagged KD ATM expressing cells xenografted mouse assessed as inhibition of tumor growth at 4 mg/kg on day 12; assay type: functional, organism-based
Outline: (§2)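 Castrated male nude mice received LNCaP-caAck cells transfected with FLAG-tagged kinase-dead or wild-type ATM constructs (CMV promoter), irradiated 1.5 Gy before injection. Inhibitor 4 mg/kg per injection starting day 12 after cell injection, then on days 15, 19, 23 and 27; n = 5 mice per group; tumor growth followed.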

[18] = system: LNCaP; assay: Antitumor activity against irradiated human LNCaP-caAck expressing cells xenografted mouse assessed as reduction in tumor growth at 4 mg/kg on 7th day; assay type: functional, organism-based
Outline: (§3)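 LNCaP-caAck cells (2 × 10⁶), unirradiated or irradiated 1.5 Gy, in PBS/Matrigel 1:1, injected subcutaneously into flanks of castrated male nude mice. Inhibitor 4 mg/kg per injection on day 7 post-implantation, then days 11, 15, 19, 23, 27; DMSO control; n = 8 per group. Caliper tumor volumes twice weekly; two independent experiments.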

[19] = biological target: Serine/threonine-protein kinase pim-1 (Homo sapiens, UniProt P11309); assay: Inhibition of PIM1 (unknown origin) in the presence of [33P]ATP by kinase hotspot assay
[20] = system: LNCaP; assay: Induction of cell cycle arrest in human LNCaP cells with IR-induced DNA damage assessed as high number of cells with DSBs at 5 uM after 5 hrs in the presence of 15 Gy by flow cytometry analysis; assay type: functional, cell-based
[21] = biological target: Serine/threonine-protein kinase Sgk1 (Homo sapiens, UniProt O00141); assay: Inhibition of SGK1 (unknown origin) in the presence of [33P]ATP by kinase hotspot assay
[22] = biological target: Tyrosine-protein kinase JAK2 (Homo sapiens, UniProt O60674); assay: Inhibition of JAK2 (unknown origin) in the presence of [33P]ATP by kinase hotspot assay
[23] = system: LNCaP; assay: Antitumor activity against unirradiated human LNCaP-caAck expressing cells xenografted mouse assessed as reduction in tumor growth at 4 mg/kg on 7th day; assay type: functional; set-up: scale not given: the % may be the effect or the level left; outline: as §3
[24] = biological target: Inhibitor of nuclear factor kappa-B kinase subunit alpha (Homo sapiens, UniProt O15111); assay: Inhibition of IKKalpha (unknown origin) in the presence of [33P]ATP by kinase hotspot assay
[25] = system: LNCaP; assay: Antitumor activity against irradiated human LNCaP-caAck FLAG-tagged wild-type ATM expressing cells xenografted mouse assessed as inhibition of tumor growth at 4 mg/kg on day 12; assay type: functional, organism-based; outline: as §2
[26] = system: LNCaP; assay: Antitumor activity against irradiated human LNCaP-caAck expressing cells xenografted mouse assessed as reduction in ATM expression level at 4 mg/kg on 7th day by immunohistochemical staining; assay type: functional, organism-based; outline: as §1
[27] = biological target: Activated CDC42 kinase 1 (Homo sapiens, UniProt Q07912); assay: Inhibition of Ack1 (unknown origin) in the presence of [33P]ATP by kinase hotspot assay
[28] = biological target: Platelet-derived growth factor receptor alpha (Homo sapiens, UniProt P16234); assay: Inhibition of PDGFRalpha (unknown origin) in the presence of [33P]ATP by kinase hotspot assay
[29] = biological target: Mitogen-activated protein kinase 3 (Homo sapiens, UniProt P27361); assay: Inhibition of ERK1 (unknown origin) in the presence of [33P]ATP by kinase hotspot assay
[30] = biological target: Vascular endothelial growth factor receptor 2 (Homo sapiens, UniProt P35968); assay: Inhibition of VEGFR2 (unknown origin) in the presence of [33P]ATP by kinase hotspot assay
[31] = biological target: Phosphatidylinositol 4,5-bisphosphate 3-kinase catalytic subunit beta isoform (Homo sapiens, UniProt P42338); assay: Inhibition of PI3Kbeta (unknown origin) in the presence of [33P]ATP by kinase hotspot assay
[32] = biological target: Receptor tyrosine-protein kinase erbB-2 (Homo sapiens, UniProt P04626); assay: Inhibition of HER2 (unknown origin) in the presence of [33P]ATP by kinase hotspot assay
[33] = biological target: Tyrosine-protein kinase receptor TYRO3 (Homo sapiens, UniProt Q06418); assay: Inhibition of TYRO3 (unknown origin) in the presence of [33P]ATP by kinase hotspot assay
[34] = biological target: Insulin-like growth factor 1 receptor (Homo sapiens, UniProt P08069); assay: Inhibition of IGF1R (unknown origin) in the presence of [33P]ATP by kinase hotspot assay
[35] = biological target: RAF proto-oncogene serine/threonine-protein kinase (Homo sapiens, UniProt P04049); assay: Inhibition of RAF1 (unknown origin) in the presence of [33P]ATP by kinase hotspot assay
[36] = system: LNCaP; assay: Induction of cell cycle arrest in human LNCaP cells with IR-induced DNA damage assessed as reduction in proportion of cells at G2 phase at 5 uM incubated for 24 hrs in the presence of 5 Gy by PI-staining-based flow cytometry analysis; assay type: functional; set-up: scale not given: the % may be the effect or the level left
Outline: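 LNCaP cells left untreated, given 5 Gy x-ray, inhibitor (5 μm, 24 h), or both; harvested 16 h after irradiation. Nuclei processed with trypsin, trypsin inhibitor/RNase A, then propidium iodide; DNA content of 20,000 cells by flow cytometry, cell cycle modelled. Three independent experiments.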

[37] = biological target: Mitogen-activated protein kinase kinase kinase 8 (Homo sapiens, UniProt P41279); assay: Inhibition of MAP3K8 (unknown origin) in the presence of [33P]ATP by kinase hotspot assay
Mitogen-activated protein kinase kinase kinase 8, sequence (P41279 whole entry): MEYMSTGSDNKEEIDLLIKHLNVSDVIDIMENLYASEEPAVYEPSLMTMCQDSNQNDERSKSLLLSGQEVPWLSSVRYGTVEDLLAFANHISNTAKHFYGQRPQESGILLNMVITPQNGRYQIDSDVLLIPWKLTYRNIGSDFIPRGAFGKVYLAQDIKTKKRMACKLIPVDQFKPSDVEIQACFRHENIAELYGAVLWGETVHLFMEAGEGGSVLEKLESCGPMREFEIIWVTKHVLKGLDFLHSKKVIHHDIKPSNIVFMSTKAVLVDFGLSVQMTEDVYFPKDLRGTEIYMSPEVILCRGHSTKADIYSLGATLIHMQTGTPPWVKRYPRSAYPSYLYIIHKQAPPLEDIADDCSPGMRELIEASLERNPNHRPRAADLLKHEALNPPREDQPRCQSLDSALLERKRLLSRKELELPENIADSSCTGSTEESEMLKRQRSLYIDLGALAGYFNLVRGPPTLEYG

[38] = biological target: Tyrosine-protein kinase ABL1 (Homo sapiens, UniProt P00519); assay: Inhibition of ABL1 (unknown origin) in the presence of [33P]ATP by kinase hotspot assay

Structure (SMILES): O=c1cc(-c2cccc3c2Sc2ccccc2S3)oc(N2CCOCC2)c1
Activity [1]: Active

IC50 [2]: Not Active | IC50 [3]: 432 nM | IC50 [4]: 347 nM | IC50 [5]: Not Active | IC50 [6]: 872 nM | IC50 [7]: Not Active | IC50 [9]: Not Active | IC50 [10]: Not Active | IC50 [11]: Not Active | IC50 [12]: Not Active | IC50 [14]: Not Active | IC50 [15]: Not Active | IC50 [16]: Not Active | IC50 [19]: Not Active | IC50 [21]: Not Active | IC50 [22]: Not Active | IC50 [24]: Not Active | IC50 [27]: 21.6 nM | IC50 [28]: Not Active | IC50 [29]: Not Active | IC50 [30]: Not Active | IC50 [31]: Not Active | IC50 [32]: Not Active | IC50 [33]: Not Active | IC50 [34]: Not Active | IC50 [35]: Not Active | IC50 [37]: Not Active | IC50 [38]: 706 nM
Structure (SMILES): c1ccc(-c2oc3ncnc(NC[C@@H]4CCCO4)c3c2-c2ccccc2)cc1
Activity [8]: Active | Activity [1]: Active | Activity [13]: Non-Toxic | inhibition [17]: Active | Activity [18]: Active | Activity [20]: Active | Activity [23]: ~50% | inhibition [25]: inactive | Activity [26]: Active | Activity [36]: 38%

Structure (SMILES): C[S+](C)[O-] [DIMETHYL SULFOXIDE]
Activity [13]: Non-Toxic

Structure (SMILES): CN[C@@H]1C[C@H]2O[C@@](C)([C@@H]1OC)n1c3ccccc3c3c4c(c5c6ccccc6n2c5c31)C(=O)NC4 [STAUROSPORINE]
IC50 [14]: Not Active | IC50 [15]: Not Active | IC50 [35]: Not Active | IC50 ([37]; read-out: IC50): > 20000 nM

— ChEMBL document CHEMBL5653609, “Ack1-mediated androgen receptor phosphorylation modulates radiation resistance in castration-resistant prostate cancer” (J Biol Chem, 2012)
